# According to ChEMBL document CHEMBL5143652, “Quinazolinones as allosteric fourth-generation EGFR inhibitors for the treatment of NSCLC” (Bioorg Med Chem Lett, 2022):
# Calls of active or inactive are those of the source. The calls are words filed in the database; no cut-off is given here.
# Key:
# BaF3 [1] = experiment: Antiproliferative activity against mouse BaF3 cells harboring EGFR L858R/T790M double mutant assessed as inhibition of cell growth; format: functional, cell-based
# Method in brief: (§1)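 Ba/F3 proliferation assay with the compound alone (single-agent readout, no cetuximab). Cellular IC50 is reported in μM.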
# BaF3 [2] = experiment: Antiproliferative activity against mouse BaF3 cells harboring EGFR L858R/T790M double mutant assessed as inhibition of cell growth in presence of cetuximab; format: functional, cell-based
# Method in brief: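 Ba/F3 proliferation assay, second readout: cells co-treated with cetuximab to prevent EGFR dimer formation. Cellular IC50 is reported in μM.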
# [3] = target: Epidermal growth factor receptor (Homo sapiens, UniProt P00533, L858R/T790M); experiment: biochemical
# Epidermal growth factor receptor, sequence (P00533 25-1210 T790M/L858R limits assumed): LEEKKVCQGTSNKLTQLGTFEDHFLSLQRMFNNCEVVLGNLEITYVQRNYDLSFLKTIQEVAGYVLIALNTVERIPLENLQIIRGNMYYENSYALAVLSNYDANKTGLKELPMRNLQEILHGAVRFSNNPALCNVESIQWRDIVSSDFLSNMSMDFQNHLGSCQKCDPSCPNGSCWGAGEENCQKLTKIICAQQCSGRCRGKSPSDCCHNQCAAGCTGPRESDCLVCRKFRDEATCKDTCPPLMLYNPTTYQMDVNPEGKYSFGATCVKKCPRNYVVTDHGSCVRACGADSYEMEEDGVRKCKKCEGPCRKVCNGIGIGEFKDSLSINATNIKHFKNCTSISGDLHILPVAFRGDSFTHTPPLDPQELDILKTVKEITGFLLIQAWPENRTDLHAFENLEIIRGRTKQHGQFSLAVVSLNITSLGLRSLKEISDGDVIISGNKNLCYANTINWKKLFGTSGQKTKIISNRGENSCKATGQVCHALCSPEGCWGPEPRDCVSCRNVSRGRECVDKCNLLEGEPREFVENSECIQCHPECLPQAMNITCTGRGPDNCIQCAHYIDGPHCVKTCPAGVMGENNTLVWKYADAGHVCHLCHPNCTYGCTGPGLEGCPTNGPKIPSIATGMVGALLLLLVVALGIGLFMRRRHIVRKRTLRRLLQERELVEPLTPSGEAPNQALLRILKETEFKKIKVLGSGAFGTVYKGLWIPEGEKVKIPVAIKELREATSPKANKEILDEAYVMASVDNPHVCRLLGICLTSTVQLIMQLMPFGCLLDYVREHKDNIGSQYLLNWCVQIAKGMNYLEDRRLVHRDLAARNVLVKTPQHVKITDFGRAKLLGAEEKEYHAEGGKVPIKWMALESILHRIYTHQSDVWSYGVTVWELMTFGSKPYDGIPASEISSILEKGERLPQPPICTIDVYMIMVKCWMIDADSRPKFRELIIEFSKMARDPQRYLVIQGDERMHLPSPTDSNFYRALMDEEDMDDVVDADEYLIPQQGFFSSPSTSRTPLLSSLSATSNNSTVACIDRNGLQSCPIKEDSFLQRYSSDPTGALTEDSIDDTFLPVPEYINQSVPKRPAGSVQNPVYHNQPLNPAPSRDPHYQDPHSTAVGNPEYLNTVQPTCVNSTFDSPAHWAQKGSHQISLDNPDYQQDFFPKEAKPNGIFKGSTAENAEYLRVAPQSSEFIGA
# [4] = Volume of distribution at steady state in mouse at 3 mg/kg, iv or 20 mg/kg, po; format: ADME, organism-based; conditions: in vivo, read-out: Vdss
# [5] = Clearance in mouse at 3 mg/kg, iv; format: ADME, organism-based; conditions: in vivo
# [6] = Half life in mouse at 3 mg/kg, iv; format: ADME, organism-based; conditions: in vivo
# [7] = Oral bioavailability in mouse at 20 mg/kg; format: ADME, organism-based; conditions: in vivo
# [8] = AUC (0 to 8 hrs) in mouse at 3 mg/kg, iv or 20 mg/kg, po; format: ADME, organism-based; design: dose 3 mg/kg, route iv; conditions: in vivo
# BaF3 [9] = experiment: Antiproliferative activity against mouse BaF3 cells harboring EGFR L858R/T790M/C797S triple mutant assessed as inhibition of cell growth; format: functional, cell-based; method in brief: as §1
# [10] = Clearance in rat at 1 mg/kg, iv; format: ADME, organism-based; conditions: in vivo
# [11] = Half life in rat at 1 mg/kg, iv; format: ADME, organism-based; conditions: in vivo
# [12] = Oral bioavailability in rat at 10 mg/kg; format: ADME, organism-based; conditions: in vivo
# NCI-H1975 [13] = experiment: Antitumor activity against human NCI-H1975 cells harboring EGFR L858R/T790M mutant xenografted in rat assessed as tumor growth inhibition at 25 mg/kg, po administered once daily for 20 days and measured on 35 day; format: functional, organism-based
# NCI-H1975 [14] = experiment: Antitumor activity against human NCI-H1975 cells harboring EGFR L858R/T790M mutant xenografted in rat assessed as tumor growth inhibition at 50 mg/kg, po administered once daily for 20 days and measured on 35 day; format: functional, organism-based
# NCI-H1975 [15] = experiment: Antitumor activity against human NCI-H1975 cells harboring EGFR L858R/T790M mutant xenografted in rat assessed as slower regrowth of tumor at 50 mg/kg, po administered once daily for 20 days and measured on 35 day; format: functional, organism-based
# NCI-H1975 [16] = experiment: Antitumor activity against human NCI-H1975 cells harboring EGFR L858R/T790M mutant xenografted in rat assessed as slower regrowth of tumor at 50 mg/kg, po administered once daily for 20 days and measured on 35 day
Compound,IC50 (BaF3 [1]),IC50 (BaF3 [2]),IC50 [3],IC50 (BaF3 [9]),further results
CN1CCN(c2ccc(-c3ccc4cnn(C(C(=O)Nc5nccs5)c5ccccc5)c(=O)c4c3)cc2)CC1 (configuration not stated),2160 nM,380 nM,10.3 nM,,
CN1CCN(c2ccc(-c3ccc4ncn(C(C(=O)Nc5nccs5)c5ccccc5)c(=O)c4c3)cc2)CC1 (configuration not stated),2320 nM,21 nM,0.9 nM,,
CN1CCC(c2ccc(-c3ccc4c(c3)CCN(C(C(=O)Nc3nccs3)c3cccc(F)c3)C4=O)cc2)CC1 (configuration not stated),1990 nM,,2.2 nM,,
CN1CCC(c2ccc(-c3ccc4c(c3)C(=O)N(C(C(=O)Nc3nccs3)c3cccc(F)c3)C4)cc2)CC1 (configuration not stated),1070 nM,20 nM,0.2 nM,152 nM,Vd [4]: 2.4 L/kg; clearance [5]: 13.9 mL/min/kg; half-life [6]: 3.1 h; F [7]: 4%; AUC(0-t) [8]: 1000 ng·h/mL
CN1CCC(c2ccc(-c3cc(F)c4ncn(C(C(=O)Nc5nccs5)c5ccccc5)c(=O)c4c3)cc2)CC1 (configuration not stated),810 nM,10 nM,,150 nM,
CN1CCC(c2ccc(-c3ccc4ncn(C(C(=O)Nc5nccs5)c5ccccc5)c(=O)c4n3)cc2)CC1 (configuration not stated),1710 nM,16 nM,,90 nM,
CN1CCC(c2ccc(-c3ccc4cnn(C(C(=O)Nc5nccs5)c5ccccc5)c(=O)c4c3)cc2)CC1 (configuration not stated),1540 nM,207 nM,,440 nM,
CN1CCC(c2ccc(-c3ccc4c(=O)n(C(C(=O)Nc5nccs5)c5ccccc5)ncc4c3)cc2)CC1 (configuration not stated),1240 nM,,9.7 nM,990 nM,
CN1CCC(c2ccc(-c3ccc4c(c3)C(=O)N(C(C(=O)Nc3nccs3)c3cc(F)ccc3O)C4)cc2)CC1 (configuration not stated),50 nM,6 nM,0.1 nM,,Vd [4]: 2.5 L/kg; clearance [5]: 15.7 mL/min/kg; half-life [6]: 2.3 h; F [7]: 15%; AUC(0-t) [8]: 2400 ng·h/mL
CN1CCN(c2ccc(-c3ccc4ccn(C(C(=O)Nc5nccs5)c5ccccc5)c(=O)c4c3)cc2)CC1 (configuration not stated),1850 nM,,,,
CN1CCN(c2ccc(-c3ccc4c(c3)C(=O)N(C(C(=O)Nc3nccs3)c3ccccc3)C4)cc2)CC1 (configuration not stated),2560 nM,43 nM,0.9 nM,,
CN1CCN(c2ccc(-c3ccc4c(=O)n(C(C(=O)Nc5nccs5)c5ccccc5)cnc4c3)cc2)CC1 (configuration not stated),2000 nM,375 nM,3.1 nM,,
O=C(Nc1nccs1)C(c1cc(F)ccc1O)N1Cc2ccc(-c3ccc(N4CCNCC4)cc3)cc2C1=O (configuration not stated),610 nM,21 nM,,,Vd [4]: 0.6 L/kg; clearance [5]: 5 mL/min/kg; half-life [6]: 3 h; AUC(0-t) [8]: 2520 ng·h/mL
CN1CCN(c2ccc(-c3ccc4c(c3)C(=O)N(C(C(=O)Nc3nccs3)c3cc(F)ccc3O)C4)cc2)CC1 (configuration not stated),490 nM,6 nM,0.3 nM,,Vd [4]: 1.8 L/kg; clearance [5]: 10.3 mL/min/kg; half-life [6]: 2.8 h; F [7]: 2%; AUC(0-t) [8]: 1350 ng·h/mL
CN1CCC(c2ccc(-c3ccc4ccn(C(C(=O)Nc5nccs5)c5ccccc5)c(=O)c4c3)cc2)CC1 (configuration not stated),1500 nM,70 nM,1.8 nM,380 nM,
CN1CCC(c2ccc(-c3ccc4c(=O)n(C(C(=O)Nc5nccs5)c5ccccc5)cnc4c3)cc2)CC1 (configuration not stated),2430 nM,225 nM,5.8 nM,900 nM,
CN1CCC(c2ccc(-c3ccc4ncn(C(C(=O)Nc5nccs5)c5ccccc5)c(=O)c4c3F)cc2)CC1 (configuration not stated),,,,,clearance [10]: 30 mL/min/kg; t1/2 [11]: 3.5 h; F [12]: 24%; Activity (NCI-H1975 [13]): Active; Activity (NCI-H1975 [14]): Active; Activity (NCI-H1975 [15]): Active; Activity (NCI-H1975 [16]): Active
CN1CCN(c2ccc(-c3ccc4c(=O)n(C(C(=O)Nc5nccs5)c5ccccc5)ncc4c3)cc2)CC1 (configuration not stated),3460 nM,1670 nM,,,
CN1CCC(c2ccc(-c3ccc4c(c3)C(=O)N(C(C(=O)Nc3nccs3)c3cccc(F)c3)CC4)cc2)CC1 (configuration not stated),1470 nM,99 nM,3.2 nM,,
CN1CCC(c2ccc(-c3cc4c(=O)n(C(C(=O)Nc5nccs5)c5ccccc5)cnc4cc3F)cc2)CC1 (configuration not stated),3000 nM,73 nM,1.4 nM,280 nM,
CN1CCN(c2ccc(-c3ccc4c(c3)C(=O)N(C(C(=O)Nc3nccs3)c3cccc(F)c3)CC4)cc2)CC1 (configuration not stated),1600 nM,126 nM,6.8 nM,,
O=C(Nc1nccs1)C(c1cc(F)ccc1O)N1Cc2ccccc2C1=O (configuration not stated),> 10000 nM,221 nM,,,
CN1CCC(c2ccc(-c3cnc4ncn(C(C(=O)Nc5nccs5)c5ccccc5)c(=O)c4c3)cc2)CC1 (configuration not stated),1140 nM,23 nM,1.9 nM,310 nM,
CN1CCC(c2ccc(-c3ccc4ncn(C(C(=O)Nc5nccs5)c5ccccc5)c(=O)c4c3)cc2)CC1 (configuration not stated),780 nM,,,50 nM,
CN1CCC(c2ccc(-c3ccc4c(=O)n(C(C(=O)Nc5nccs5)c5ccccc5)ccc4c3)cc2)CC1 (configuration not stated),1280 nM,24 nM,1.2 nM,500 nM,
CN1CCN(c2ccc(-c3ccc4c(=O)n(C(C(=O)Nc5nccs5)c5ccccc5)ccc4c3)cc2)CC1 (configuration not stated),1270 nM,62 nM,3.4 nM,,
CN1CCN(c2ccc(-c3ccc4c(c3)C(=O)N(C(C(=O)Nc3nccs3)c3cccc(F)c3)C4)cc2)CC1 (configuration not stated),1990 nM,,1.8 nM,,
